According to ChEMBL document CHEMBL1124785, “Synthesis, metabolism, and pharmacological activity of 3 alpha-hydroxy steroids which potentiate GABA-receptor-mediated chloride ion uptake in rat cerebral cortical synaptoneurosomes” (1990):

Tests used:
[1] = species: Rattus norvegicus; assay: Effect on the potentiation of muscimol-stimulated 36Cl- uptake in rat brain synaptoneurosomes; type: functional
Method in brief: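 Cerebral cortex synaptoneurosomes from adult male Sprague-Dawley rats (180-200 g), homogenized in Tris-Hepes buffer pH 7.4 with salts and glucose, filtered and washed. Tubes held 1 mg protein. Steroid plus 3 μM muscimol preincubated 10 min at 30 °C, then 0.5 µCi 36Cl- added. Uptake stopped after 5 s with ice-cold picrotoxin buffer and filtered. Counted by scintillation, in quadruplicate; increase measured over muscimol alone.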

[2] = test system: Rattus norvegicus; assay: The recovery of radioactivity 20 min after administration of [3H]- labeled steroids to rat brain; type: functional, organism-based
Method in brief: (§1)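 Adult male Sprague-Dawley rats (240-260 g), four per group, were given 100 μCi tritiated steroid by tail vein in ethanol-saline. Blood and brain were collected 20 min later and aliquots counted for radioactivity (dpm/mL plasma, dpm/g brain). The brain/plasma ratio was also taken; means ± SE.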

[3] = test system: Rattus norvegicus; assay: The recovery of radioactivity 20 min after administration of [3H]- labeled steroids to rat plasma; type: functional, organism-based; method in brief: as §1
[4] = species: Rattus norvegicus; assay: Percent of total tritium in extracts of rat brain; type: functional
Method in brief: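 Groups of four adult male Sprague-Dawley rats (240-260 g) received 100 μCi 3H-steroid in ethanol-saline by tail vein and were killed after 20 min. Brain was homogenized in chloroform/methanol (2:1) and the extract separated by HPLC (75% aqueous methanol) alongside unlabeled internal standards read at 280 nm. Fraction radioactivity was expressed as % of total brain tritium; means ± SE.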

| Structure (SMILES) | Potentiation [1] | also measured |
| --- | --- | --- |
| CC1([C@H]2CC[C@H]3[C@@H]4CC[C@H]5C[C@H](O)CC[C@]5(C)[C@H]4CC[C@]23C)OCCO1 | 0.16 nM/mg |  |
| C[C@]12CC[C@@H](O)C[C@@H]1CC[C@@H]1[C@@H]2CC[C@]2(C)[C@@H](C(=O)COS(C)(=O)=O)CC[C@@H]12 | 7.9 nM/mg |  |
| CC(=O)OCC(=O)[C@H]1CCC2C3CC[C@H]4C[C@H](O)CC[C@]4(C)C3=CC[C@@]21C (some centres undefined) | 0.34 nM/mg |  |
| CC(=O)[C@@H]1CC[C@H]2[C@@H]3CC[C@H]4C[C@H](O)CC[C@]4(C)[C@H]3CC[C@]12C | 1.12 nM/mg |  |
| CC(=O)[C@H]1CC[C@H]2[C@@H]3CC[C@@H]4C[C@H](O)CC[C@]4(C)[C@H]3C[C@H](O)[C@]12C | -2.58 nM/mg |  |
| CC(=O)[C@H]1CCC2C3CC[C@H]4C[C@H](O)CC[C@]4(C)C3=CC[C@@]21C (some centres undefined) | 1.23 nM/mg |  |
| CC(=O)O[C@@H]1CC[C@@]2(C)[C@@H](CC[C@@H]3[C@@H]2CC[C@]2(C)[C@@H](C(=O)CO)CC[C@@H]32)C1 | 0.48 nM/mg |  |
| C[C@]12CC=C3C(CC[C@H]4C[C@H](O)CC[C@]34C)C1CC[C@@H]2C(=O)CO (some centres undefined) | 1.4 nM/mg |  |
| CC(=O)O[C@@H]1CC[C@@]2(C)[C@@H](CC[C@@H]3[C@@H]2CC[C@]2(C)[C@@H](C(C)=O)CC[C@@H]32)C1 | 2.57 nM/mg |  |
| CC(=O)OCC(=O)[C@H]1CC[C@H]2[C@@H]3CC[C@H]4C[C@H](OC(C)=O)CC[C@]4(C)[C@H]3CC[C@]12C | 1.37 nM/mg |  |
| CC(=O)[C@H]1CC[C@H]2[C@@H]3CCC4=CC(=O)CC[C@]4(C)[C@H]3CC[C@]12C [PROGESTERONE] | -1.8 nM/mg |  |
| CC1([C@H]2CC[C@H]3[C@@H]4CC[C@@H]5C[C@H](O)CC[C@]5(C)[C@H]4CC[C@]23C)OCCO1 | -0.96 nM/mg |  |
| CC(=O)[C@H]1CC[C@H]2[C@@H]3CC[C@H]4C[C@H](O)CC[C@]4(C)[C@H]3CC[C@]12C [BREXANOLONE] | 10.9 nM/mg | Recovery [2]: 342000 dpm ml-1; Recovery [3]: 176000 dpm ml-1; Total tritium [4]: 50.4% |
| CC(=O)[C@H]1CC[C@H]2[C@@H]3CC[C@H]4C[C@H](O)CC[C@]4(C)[C@H]3[C@H](O)C[C@]12C | 0.7 nM/mg |  |
| C[C@]12CC[C@@H](O)C[C@H]1CC[C@@H]1[C@@H]2CC[C@]2(C)[C@@H](C(=O)CO)CC[C@@H]12 | 7.7 nM/mg |  |
| CC(=O)[C@H]1CC[C@H]2[C@@H]3CCC4=C[C@H](O)CC[C@]4(C)[C@H]3CC[C@]12C | 10.4 nM/mg |  |

| Structure (SMILES) | Potentiation [1] | also measured |
| --- | --- | --- |
| CC(=O)OCC(=O)[C@H]1CC[C@H]2[C@@H]3CC[C@@H]4C[C@H](O)CC[C@]4(C)[C@H]3CC[C@]12C | 10.3 nM/mg |  |
| C[C@]12CC[C@@H](O)C[C@@H]1CC[C@@H]1[C@@H]2CC[C@]2(C)[C@H](C#N)CC[C@@H]12 | -2.1 nM/mg |  |
| CC(=O)C1CC[C@H]2[C@@H]3CC[C@H]4CC(=O)CC[C@]4(C)[C@H]3CC[C@]12C (some centres undefined) | 2.63 nM/mg | Total tritium [4]: 40.6% |
| CC(=O)[C@H]1CCC2C3CCC4=C[C@@H](O)CC[C@]4(C)C3CC[C@@]21C (some centres undefined) | 1.43 nM/mg |  |
| CC(=O)[C@H]1CC[C@H]2[C@@H]3CC[C@@H]4C[C@H](O)CC[C@]4(C)[C@H]3[C@H](O)C[C@]12C | 0.98 nM/mg |  |
| C[C@]12CC[C@@H](O)C[C@@H]1CC[C@@H]1[C@@H]2CC[C@]2(C)C(=O)CC[C@@H]12 [ANDROSTERONE] | 7 nM/mg |  |
| C[C@]12CC[C@@H](O)C[C@@H]1CC[C@@H]1[C@@H]2CC[C@]2(C)[C@@H](C(=O)CO)CC[C@@H]12 | 13.1 nM/mg | Recovery [2]: 212000 dpm ml-1; Recovery [3]: 316000 dpm ml-1; Total tritium [4]: 48.1% |
| CC(=O)C1CC[C@H]2[C@@H]3CC[C@H]4C/C(=N\O)CCC4(C)[C@H]3CCC12C (some centres undefined) | -3.26 nM/mg |  |
| C[C@]12CC[C@@H](O)C[C@@H]1CC[C@@H]1[C@@H]2CC[C@]2(C)[C@@H](C#N)CC[C@@H]12 | 13 nM/mg |  |
| CC(=O)OCC(=O)[C@H]1CC[C@H]2[C@@H]3CC[C@H]4C[C@H](O)CC[C@]4(C)[C@H]3CC[C@]12C | 12.2 nM/mg |  |
| C[C@H](O)[C@H]1CC[C@H]2[C@@H]3CC[C@H]4C[C@H](O)CC[C@]4(C)[C@H]3CC[C@]12C | 1.97 nM/mg |  |
| COC(=O)[C@H]1CC[C@H]2[C@@H]3CC[C@H]4C[C@H](O)CC[C@]4(C)[C@H]3CC[C@]12C | 3.6 nM/mg |  |
| C[C@]12CCC(=O)C[C@@H]1CC[C@@H]1[C@@H]2CC[C@]2(C)C(C(=O)CO)CC[C@@H]12 (some centres undefined) | -1.95 nM/mg | Total tritium [4]: 46.1% |
| C[C@]12CC[C@@H](O)C[C@@H]1CC[C@@H]1[C@@H]2CC[C@]2(C)/C(=N\O)CC[C@@H]12 | -1.91 nM/mg |  |
| C[C@]12CC[C@@H](O)C[C@H]1CC[C@@H]1[C@@H]2CC[C@]2(C)C(=O)CC[C@@H]12 [ETIOCHOLANOLONE] | 4.9 nM/mg |  |
